ChEMBL document CHEMBL1156665, “Potent inhibition of human phosphodiesterase-5 by icariin derivatives” (J Nat Prod, 2008)
Calls of active or inactive are those of the source. The rule behind the calls is not given here.

Legend:
[1] = target: T1, Cone cGMP-specific 3',5'-cyclic phosphodiesterase subunit alpha' (Homo sapiens, UniProt P51160); assay: Inhibition of human PDE6C at 10 uM; settings: in the assay text read “at 10-fold PDE5A1 IC50” for “at 10 uM”
Method in brief: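 Human PDE6C run under the same conditions as the PDE5A1 assay (Kincaid–Manganiello method, modified), at 0.5 U enzyme per sample. Compounds tested at a single concentration 10-fold above their PDE5A1 IC50. Mean ± SD of at least two experiments in triplicate.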

Homo sapiens [2] = species on record: Homo sapiens; assay: Selectivity ratio of IC50 for human cAMP-PDE to IC50 for human PDE5A1
Method in brief: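 cAMP-PDE IC50 divided by PDE5A1 IC50. cAMP-PDE from human platelet lysate (64 µg protein/mL) with 0.5 µM cAMP/[3H]-cAMP, 5 min at 30 °C, at 1–250 µM. PDE5A1 was recombinant human full-length enzyme expressed in COS-7 cells. IC50s from sigmoidal fits.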

[3] = Inhibition of human platelet cAMP-specific phosphodiesterase
Method in brief: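 Platelets from healthy volunteers' blood, pelleted by centrifugation at 4 °C, resuspended in 10 mM Tris/HCl pH 7.4 and lysed by three freeze–thaw cycles. Lysate (64 µg protein/mL) incubated 5 min at 30 °C with 0.5 µM cAMP plus [3H]-cAMP in 30 mM Tris-HCl pH 7.4, 4 mM MgCl2. Product converted with nucleotidase and separated on DEAE-Sephadex. [3H]-adenosine counted by scintillation. Tested at 1–250 µM, IC50 from sigmoidal fit. Mean ± SD of three experiments in triplicate.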

[4] = Cytotoxicity against human fibroblasts at 100 uM after 24 hrs by MTT assay; assay type: cell-based; settings: fibroblast
Method in brief: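 Human skin fibroblasts exposed 24 h to 0.25–100 µM in DMEM-F12 with 10% heat-inactivated FBS, 1% penicillin, 1% L-glutamine. Medium then replaced with MTT 0.5 mg/mL in PBS, 3 h at 37 °C. Formazan extracted with 2-propanol/DMSO (9:1), 15 min at 37 °C, absorbance read at 560 nm.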

[5] = target: T2, cGMP-specific 3',5'-cyclic phosphodiesterase (Homo sapiens, UniProt O76074); assay: Inhibition of human recombinant PDE5A1 expressed in COS7 cells; assay type: cell-based, COS-7
[6] = target: T1, Cone cGMP-specific 3',5'-cyclic phosphodiesterase subunit alpha'; assay: Inhibition of human PDE6C
Homo sapiens [7] = species on record: Homo sapiens; assay: Selectivity ratio of IC50 for human PDE6C to IC50 for human PDE5A1
Method in brief: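 PDE6C IC50 divided by PDE5A1 IC50. PDE6C assayed as for PDE5A1 (modified Kincaid–Manganiello method, 0.5 U enzyme/sample). PDE5A1 was full-length human recombinant enzyme expressed in COS-7 cells. IC50s from sigmoidal curve fits. Mean ± SD of at least two experiments in triplicate.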

[8] = target: T2, cGMP-specific 3',5'-cyclic phosphodiesterase; assay: Inhibition of human recombinant PDE5A1 expressed in COS7 cells at 10 uM; assay type: cell-based; settings: COS-7
Method in brief: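 Full-length human PDE5A1 cDNA expressed in COS-7 cells as the enzyme source. Activity measured by the Kincaid and Manganiello method with minor modifications. Individual compounds screened at a single 10 µM concentration; plant extracts at 50 µg/mL. Results are mean ± SD of at least two experiments in triplicate.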

T1 sequence (P51160 whole entry): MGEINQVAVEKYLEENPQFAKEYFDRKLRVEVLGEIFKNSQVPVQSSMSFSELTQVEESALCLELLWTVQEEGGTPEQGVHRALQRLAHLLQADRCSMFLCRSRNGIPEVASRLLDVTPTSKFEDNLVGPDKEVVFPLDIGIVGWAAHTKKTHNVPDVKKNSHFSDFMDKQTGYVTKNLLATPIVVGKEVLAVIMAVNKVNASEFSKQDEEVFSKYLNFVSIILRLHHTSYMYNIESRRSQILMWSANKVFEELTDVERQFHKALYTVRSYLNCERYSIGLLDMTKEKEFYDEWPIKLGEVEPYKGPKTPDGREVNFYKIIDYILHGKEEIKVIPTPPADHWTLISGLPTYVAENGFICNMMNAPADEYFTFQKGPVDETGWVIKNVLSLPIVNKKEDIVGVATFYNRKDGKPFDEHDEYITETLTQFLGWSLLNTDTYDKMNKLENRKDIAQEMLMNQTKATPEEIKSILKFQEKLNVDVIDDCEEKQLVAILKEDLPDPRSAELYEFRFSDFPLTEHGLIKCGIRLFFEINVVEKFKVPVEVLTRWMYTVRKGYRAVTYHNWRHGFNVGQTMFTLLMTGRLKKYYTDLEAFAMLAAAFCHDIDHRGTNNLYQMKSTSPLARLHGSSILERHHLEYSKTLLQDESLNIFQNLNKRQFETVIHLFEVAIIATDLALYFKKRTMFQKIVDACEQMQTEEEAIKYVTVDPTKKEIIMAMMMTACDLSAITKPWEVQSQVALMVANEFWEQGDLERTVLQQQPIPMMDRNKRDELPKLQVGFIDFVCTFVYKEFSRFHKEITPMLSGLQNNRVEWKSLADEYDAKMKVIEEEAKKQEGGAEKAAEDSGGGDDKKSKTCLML

COc1ccc(-c2oc3c(CC=C(C)C)c(OCCO)cc(O)c3c(=O)c2OCCO)cc1
Activity [1]: inactive
Ratio IC50 (Homo sapiens [2]): 1300
IC50 [3]: 96.3 µM
Activity [4]: Non-toxic
IC50 [5]: 0.074 µM
IC50 [6]: 30.9 µM
Ratio IC50 (Homo sapiens [7]): 418

O=c1c(O)c(-c2ccc(O)c(O)c2)oc2cc(O)cc(O)c12
inhibition [8]: 23%

COc1ccc(-c2oc3c4c(cc(O)c3c(=O)c2O)OC(C)(C)CC4)cc1
Activity [1]: inactive
IC50 [5]: 45.5 µM

COc1ccc(-c2oc3c(CC=C(C)C)c(O[C@@H]4O[C@H](CO)[C@@H](O)[C@H](O)[C@H]4O)cc(O)c3c(=O)c2O[C@@H]2O[C@@H](C)[C@H](O)[C@@H](O)[C@H]2O)cc1 [ICARIIN]
inhibition [1]: 45%
IC50 [5]: 5.9 µM

CC(C)=CCc1c(O)cc(O)c2c(=O)cc(-c3ccc(O)cc3)oc12
IC50 [5]: 1.29 µM

COc1ccc(-c2oc3c(CC=C(C)C)c(O)cc(O)c3c(=O)c2O[C@@H]2O[C@H](C)[C@@H](O)[C@H](O)[C@@H]2O)cc1
Activity [1]: inactive

O=c1cc(-c2ccc(O)cc2)oc2cc(O)cc(O)c12
inhibition [8]: 12%

COc1ccc(-c2oc3c(CC=C(C)C)c(OCCO)cc(O)c3c(=O)c2O[C@@H]2O[C@H](C)[C@@H](O)[C@H](O)[C@@H]2O)cc1
inhibition [1]: 86%
IC50 [5]: 0.36 µM

CC(C)=CCc1c(O)cc(O)c2c(=O)c(O)c(-c3ccc(O)c(O)c3)oc12
IC50 [5]: 0.7 µM

O=C1C[C@@H](c2ccc(O)cc2)Oc2cc(O)cc(O)c21
inhibition [8]: 6%

COc1ccc(-c2oc3c(CC=C(C)C)c(O)cc(O)c3c(=O)c2O[C@@H]2O[C@@H](C)[C@H](O)[C@@H](O)[C@H]2O)cc1 [ICARISIDE II]
IC50 [5]: 0.16 µM

CC(C)=CCc1c(O)cc(O)c2c1OC(c1ccc(O)cc1)CC2=O (centres undefined) [SOPHORAFLAVANONE B]
IC50 [5]: 16.2 µM

CCCc1nn(C)c2c(=O)[nH]c(-c3cc(S(=O)(=O)N4CCN(C)CC4)ccc3OCC)nc12
IC50 [3]: 27.5 µM

COc1ccc(-c2oc3c(CC=C(C)C)c(O)cc(O)c3c(=O)c2O)cc1 [ICARITIN]
Activity [1]: inactive
IC50 [5]: 2.2 µM
